A short description of data set [1]: Tmax in cynomolgus monkey plasma at 5 mg/kg, po tris(hydroxymethyl)aminomethane (tris) salt form of compound and measured up to 24 hrs by LC/MS-MS analysis. It counts as ADME, organism-based, Macaca fascicularis. The essentials:
(§1)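 Plasma concentration–time data, n = 2, averaged. Cmax and Tmax read directly from the data. AUC0–24 by the linear trapezoidal rule. F calculated as dose-normalized AUC PO/IV.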

Data set [2] can be described thus: Aqueous solubility of compound at pH 7.4 using tris(hydroxymethyl)aminomethane (tris) salt form of compound. It counts as physicochemical. The following applies: buffer.
Data set [3] is described as follows: Ratio of drug uptake in cynomolgus monkey liver to plasma at 1 mg/kg, iv tris(hydroxymethyl)aminomethane (tris) salt form of compound after 6 hrs by LC/MS-MS analysis. Particulars: liver and plasma. It counts as ADME, organism-based, Macaca fascicularis. The procedure, abridged: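 Cynomolgus monkeys (n = 2) given 1 mg/kg IV as the tris salt in 2% N-methylpyrrolidone/98% sulfobutylether-β-cyclodextrin (12.5%) in 50 mM TRIS pH 8.0. Liver and plasma taken 6 h post-dose.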

The nature of data set [4]: AUC (0 to 24 hrs) in cynomolgus monkey plasma at 5 mg/kg, po tris(hydroxymethyl)aminomethane (tris) salt form of compound and measured up to 24 hrs by LC/MS-MS analysis. It counts as ADME, organism-based, Macaca fascicularis. Also on record: route oral, dose 5 mg/kg, time <=24. The essentials: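 Cynomolgus monkeys received an oral dose. AUC0–24 came from plasma concentration–time data by the linear trapezoidal rule, averaged for n = 2.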

Data set [5] is described as follows: Cmax in Wistar-Hannover rat plasma at 5 mg/kg, po tris(hydroxymethyl)aminomethane (tris) salt form of compound and measured up to 24 hrs by LC/MS-MS analysis. The format is ADME, organism-based. Further details: route oral, dose 5 mg/kg, time <=24.
Data set [6] in a line: Half life in cynomolgus monkey plasma at 5 mg/kg, po tris(hydroxymethyl)aminomethane (tris) salt form of compound and measured up to 24 hrs by LC/MS-MS analysis. The format is ADME, organism-based, Macaca fascicularis. The essentials:
(§2)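 Cynomolgus monkeys dosed 1 mg/kg IV as the tris salt in 2% N-methylpyrrolidone/98% sulfobutylether-β-cyclodextrin (12.5%) in 50 mM TRIS, pH 8.0, or PO as the tris salt. Plasma was analysed by LC-MS/MS, n = 2. CL = IV dose/AUC; Vss = dose/(AUC × elimination rate constant); Cmax taken from observed data.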

Data set [7] can be described thus: Ratio of drug uptake in cynomolgus monkey unbound liver to plasma concentration at 1 mg/kg, iv tris(hydroxymethyl)aminomethane (tris) salt form of compound after 6 hrs by LC/MS-MS analysis. It counts as ADME, organism-based, Macaca fascicularis. Particulars: other tissue. The procedure, abridged: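 Cynomolgus monkeys (n = 2) given a single IV dose as tris salt in 2% N-methylpyrrolidone / 98% sulfobutylether-betacyclodextrin (12.5%) in 50 mM TRIS buffer, pH 8.0. Plasma and liver sampled 6 h post-dose. Total concentrations converted to unbound using equilibrium-dialysis fu in plasma and liver. Ratio taken as mean free liver over free plasma concentration.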

Data set [8] can be described thus: Drug uptake in cynomolgus monkey liver at 1 mg/kg, iv tris(hydroxymethyl)aminomethane (tris) salt form of compound after 6 hrs by LC/MS-MS analysis. It counts as ADME, organism-based, Macaca fascicularis. The following applies: read-out: Drug uptake. The essentials:
(§3)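 Monkeys, n = 2, given 1 mg/kg IV as the tris salt in 2% N-methylpyrrolidone/98% sulfobutylether-β-cyclodextrin (12.5%) in 50 mM TRIS, pH 8.0. Plasma and liver concentrations were taken 6 h post-dose.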

The nature of data set [9]: Drug uptake in cynomolgus monkey assessed as plasma concentration at 1 mg/kg, iv tris(hydroxymethyl)aminomethane (tris) salt form of compound after 6 hrs by LC/MS-MS analysis. It counts as ADME, organism-based, Macaca fascicularis. The procedure, abridged:
as §3

Data set [10] in a line: AUC (0 to 24 hrs) in Wistar-Hannover rat plasma at 5 mg/kg, po tris(hydroxymethyl)aminomethane (tris) salt form of compound and measured up to 24 hrs by LC/MS-MS analysis. The format is ADME, organism-based. Further details: route oral, dose 5 mg/kg, time <=24. The essentials:
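Male Wistar-Hannover rats (240–350 g), housed singly after 1 week of acclimation, were dosed orally. AUC0–24 came from plasma concentration–time data by the linear trapezoidal rule, averaged for n = 2. Lower detection limit was 1 ng/mL.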

The nature of data set [11]: Oral bioavailability in cynomolgus monkey plasma at 5 mg/kg using tris(hydroxymethyl)aminomethane (tris) salt form of compound and measured up to 24 hrs by LC/MS-MS analysis. It counts as ADME, organism-based, Macaca fascicularis. The procedure, abridged: as §1
A short description of data set [12]: Cmax in cynomolgus monkey plasma at 5 mg/kg, po tris(hydroxymethyl)aminomethane (tris) salt form of compound and measured up to 24 hrs by LC/MS-MS analysis. It counts as ADME, organism-based, Macaca fascicularis. Also on record: route oral, dose 5 mg/kg, time <=24. The procedure, abridged:
as §2

Data set [13] in a line: Half life in Wistar-Hannover rat plasma at 5 mg/kg, po tris(hydroxymethyl)aminomethane (tris) salt form of compound and measured up to 24 hrs by LC/MS-MS analysis. It counts as ADME, organism-based.
A short description of data set [14]: Oral bioavailability in Wistar-Hannover rat plasma at 5 mg/kg tris(hydroxymethyl)aminomethane (tris) salt form of compound and measured up to 24 hrs by LC/MS-MS analysis. It counts as ADME, organism-based. The essentials: as §1
Data set [15] is described as follows: Tmax in Wistar-Hannover rat plasma at 5 mg/kg, po tris(hydroxymethyl)aminomethane (tris) salt form of compound and measured up to 24 hrs by LC/MS-MS analysis. The format is ADME, organism-based. The procedure, abridged: as §1
Data set [16] in a line: Aqueous solubility of compound at pH 6.5 using tris(hydroxymethyl)aminomethane (tris) salt form of compound. It counts as physicochemical. The following applies: buffer.
A short description of data set [17]: Aqueous solubility of compound at pH 1.2 using tris(hydroxymethyl)aminomethane (tris) salt form of compound. The format is physicochemical. Particulars: buffer.

A word on the Tmax: it is the time from dosing to the highest level. Usually solubility stands for how much of the substance goes into solution per volume. As usually defined, the Kp is the ratio of the level in a tissue or fluid to that in plasma or blood. As usually defined, the AUC(0-t) is exposure summed from dosing to a finite time, without extrapolation to infinity. As a reminder, the Cmax is the peak of the concentration-time curve. For orientation: half-life means the time needed for the level to fall by half in the phase considered. The bioavailability is dose-corrected exposure relative to a reference, in per cent. Consider `COc1cc(C(=O)N2CCC3(CC2)CC(=O)c2c(cnn2C(C)C)C3)cc(-c2ccc(C(=O)O)cc2)n1.NC(CO)(CO)CO` [CLESACOSTAT TROMETHAMINE], for which the time to peak (Tmax) in data set [1] stood at 1.13 h; in data set [15] it was 0.54 h. The solubility in data set [2] amounted to 4.77 mM; in data set [16], 3.98 mM; in data set [17], 1.32 mM. Further, the Kp at 6 h in data set [3] worked out at 15. Moreover, the figures for the AUC(0-t) in data set [4] and in data set [10] were 36200 ng·h/mL and 2490 ng·h/mL, respectively. The Cmax in data set [5] worked out at 390 ng/mL; in [12] it was 5780 ng/mL. The results for the half-life in data set [6] and in data set [13] were 11 h and 5.6 h, respectively. Also, the Ratio in data set [7] is on record as 230. Besides, the concentration at 6 h in [8] stood at 1300 ng/mL; in data set [9] it was 88 ng/mL. Besides, the bioavailability was determined as 52% in data set [11] and 48% in data set [14].

The values are drawn from ChEMBL document CHEMBL4665761, “Optimizing the Benefit/Risk of Acetyl-CoA Carboxylase Inhibitors through Liver Targeting” (J Med Chem, 2020).
